# Bioassay records as filed in PubChem BioAssay.
# Jurkat tox 60K – cytotoxicity toward Jurkat cells; 1.2% of 56,000 active; Jurkat E6.1 viability, ATP luminescence, 48 h; inhibition, % at 4 µM;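 active means inhibition above the mean inhibition of all tested compounds plus 3 SD, cut at about 28% in these data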
# HUVEC inhibit – human endothelial cell proliferation inhibition | HUVEC proliferation, CellTiter-Glo luminescence, 72 h; stronger effect = lower value | viability, % at 10 µM (by protocol) | 1.1% of 86,000 active;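 active means viability at or below 30%; inactive means viability above 30%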;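 further: 100% = median luminescence of DMSO-only cell control wells on each plate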
# H69AR growth 86K – blocks growth of human H69AR lung tumor cells; H69AR lung tumor viability, ATP luminescence, 72 h; stronger effect = lower value; 6% of 85,000 active; AID 598; viability, % at 10 µM;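 active means viability at or below 40%; inactive means viability above 40%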;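 further: multidrug resistant small cell line overexpressing MRP-1 efflux transporter; 100% = mean luminescence of untreated control wells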
# Lung fibro prol – blocks proliferation of human lung fibroblasts. viability, % at 10 µM. 1.1% of 85,000 active. LL 47 human lung fibroblast viability, ATP luminescence; stronger effect = lower value. AID 719;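 active means viability at or below 50% in the single dose screen; inactive means viability above 50%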;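 further: compound exposure lasted 72 h before the ATP readout; 100% = median luminescence of untreated cell-only wells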
#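 Times – overnight cell rest, 72 h compound treatment at 37 °C · Test system – human lung fibroblast line LL 47, low passage · Amount – 1,150 cells in each well · Controls – cell-only wells, no compound · Doses – 0.1% DMSO in all compound wells · Measured by – CellTiter-Glo luminescence · Buffer or medium – IMEM plus 15% FBS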
# Ecoli WT expand – E. coli BW25113 growth inhibition, expanded screen; OD600 absorbance; growth inhibition, % at 100 µM; 0.15% of 98,000 active; AID 710;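 active means growth inhibition above about 50% at one test dose, limit read from the data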;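 further: growth measured after 20 h incubation at 37 °C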
# tolC growth inh – E. coli tolC mutant growth inhibition | growth inhibition, % at 10 µM (by protocol) | 2.2% of 65,000 active | E. coli BW25113 tolC mutant growth, OD615 | AID 573;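 active means growth inhibition at or above a cutoff equal to the mean over every tested compound plus 3 SD, cut at about 60% in these data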;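 further: growth measured after 20 h incubation at 37 °C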
#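 System: E. coli ΔtolC::kan strain BW25113; Buffer or medium: LB broth supplemented with 50 µg/mL kanamycin; Compound: 10 µM final, single dose; Incubation: bacterial growth with compound for 20 h at 37 °C; Signal: A615 absorbance measurement; Evaluation: growth inhibition in percent.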
# * marks the source's active call; other numbers are inactive results; . = no result given. Hits are enriched below; roughly 6.4% of the tested compounds scored in any of these assays.
SMILES,Jurkat tox 60K,HUVEC inhibit,H69AR growth 86K,Lung fibro prol,Ecoli WT expand,tolC growth inh
Cc1cccc(-c2nc(CN3CCCC(C(=O)NC4CCC(C)CC4)C3)c(C)o2)c1 (stereo not drawn),-5,12*,65,99,17,42
O=c1[nH]c(/C(=N\O)c2ccccc2)no1,15,102,88,98,17,-5
CCC(=O)Nc1sc2c(c1C#N)CCCCC2,.,101,96,93,2,.
COc1cc(C(=O)N2CCC(O)(c3ccccc3)CC2)cc(OC)c1OC,.,.,.,.,-6,.
O=C(Nc1ccc2c(c1)nc1n2CCN(Cc2ccccc2)C1)NC1CCCCC1,.,80,20*,106,1,.
Cc1cc(C(=O)Nc2sc3c(c2C#N)CCC(C)C3)no1 (stereo not drawn),12,58,52,.,0,21
COC(=O)c1ccc(C(=O)OC)c(NS(C)(=O)=O)c1,2,100,1.4*,97,-5,-4
CC1CCN(c2oc(-c3ccccc3Cl)nc2C#N)CC1,.,91,84,96,3,6
Cn1nc(CC(=O)Nc2ccc(N3CCN(C(=O)OC(C)(C)C)CC3)cc2)c2ccccc2c1=O,99*,70,37*,96,-24,11
COc1ccccc1N1CCN(C(=O)CSc2ncccc2-c2nc3ccccc3[nH]2)CC1,.,101,45,90,-12,2
Cc1cc(-c2csc(N)n2)c(C)n1CCc1ccccc1,4,42,40*,89,-5,33
COc1cc(OC)cc(C(=O)Nc2cc(NC(=O)c3ccco3)ccc2OC)c1,.,84,37*,94,1,6
CCC(CC)C1C(C#N)=C(N)Oc2n[nH]c(C)c21 (stereo not drawn),.,67,13*,80,9,6
CC1=C(C#N)C(Nc2ccc(C)cn2)(C(F)(F)F)C(=O)N1 (stereo not drawn),.,97,93,100,-2,.
O=C(Nc1nnc(-c2cccs2)o1)c1cccc(F)c1,75*,51,103,64,.,100*
Fc1cccc2sc(Nc3nnc(-c4ccco4)o3)nc12,2,57,37*,65,-6,99*
Clc1ccc(CSCCc2ccncc2)cc1,.,91,103,109,32,.
O=C(CN1C(=O)c2cccc3cccc(c23)C1=O)N1CCN(Cc2ccc3c(c2)OCO3)CC1,.,.,.,.,-7,.
C=CCn1c(=O)/c(=C/c2ccc(C)o2)s/c1=C(/C#N)C(=O)c1ccccc1,-8,75,102,98,-4,3
CC1CCN(S(=O)(=O)c2ccc(Cl)cc2Br)CC1,-6,105,93,97,8,98*
Cc1ccc(-n2nnnc2SCC(=O)N2CC(=O)Nc3ccccc32)cc1,.,.,.,.,4,.
CNc1nc(C)c(C(=O)OCc2ccccc2)s1,66*,84,55,102,3,2
O=c1/c(=C/c2ccco2)sc2n1CN(c1cccc(Br)c1)CN=2,.,39,32*,99,-13,.
COc1ccc(C(=O)c2ccc(Cl)cc2)c2ccccc12,.,65,17*,94,2,.
O=C(CSc1nnc(-c2cccs2)n1-c1ccccc1)c1ccc2c(c1)OCCO2,2,34,17*,77,.,-6
SMILES,Jurkat tox 60K,HUVEC inhibit,H69AR growth 86K,Lung fibro prol,Ecoli WT expand,tolC growth inh
O=C(Cn1nc(Cl)nc1Cl)c1ccc2c(c1)OCCO2,-6,83,38*,96,61*,-16
O=C(O)c1cccnc1,.,96,86,99,.,.
CC1CCN(C(=O)COC(=O)c2cc(Cl)cc(Cl)c2N)CC1,.,112,84,110,0,.
Cc1ccc(-n2[nH]c(C)c(/C=C3/C=Nc4ccccc43)c2=O)cc1C,.,63,65,99,.,.
CC1CCN(c2ccc(NC(=S)NC(=O)c3ccc(-c4cccc([N+](=O)[O-])c4)o3)cc2)CC1,.,72,25*,75,-6,.
O=C(Oc1oc(-c2ccco2)nc1C=Nc1ccccc1)c1ccco1,.,87,39*,86,0,4
CCCc1cc(C(=O)N2CCN(c3ccccc3C)CC2)cs1,1,102,75,102,-1,100*
CCN(CCCNS(=O)(=O)c1ccc2c(c1)CCN2C(C)=O)c1cccc(C)c1,2,98,101,98,-10,27
CCOP(=O)(c1ccc(N(C)C)cc1)C(O)c1ccc(Cl)cc1 (stereo not drawn),-3,100,102,104,3,17
N#CC1=C(N)Oc2cc3ccccc3cc2C1c1cccs1 (stereo not drawn),.,59,21*,86,0,.
C/C(=N\NC(=O)CC1N=C(Cc2ccccc2)NNC1=O)c1ccc(Cl)cc1Cl (stereo not drawn),.,70,69,104,-4,.
CNC(=O)C1C2C=CC3(O2)C1C(=O)N(C1CC1)C3C(=O)NCc1ccc(OC)cc1 (stereo not drawn),.,95,94,98,1,3
CCOCCCNC(=O)C1c2ccccc2C(=O)N2CCc3ccccc3C12 (stereo not drawn),1,100,79,93,2,-7
c1ccc(-n2nnnc2-c2cnc(-c3cccnc3)nc2-c2cccs2)cc1,.,104,52,105,.,.
O=C(Nc1c(C(=O)Nc2cccc3ccccc23)cnn1-c1ccccc1)c1ccco1,.,87,55,96,.,.
Cc1ccc(O)c(/C=N/NC(=O)C2=NNC(c3ccccc3)(c3ccccc3)C2)c1,.,4.0*,37*,12*,.,.
Cc1ccc(C)c(OCC(=O)Nc2ccc3c(c2)OCO3)c1C,26,88,21*,95,-4,22
CCCCNC(=S)NNC(=O)c1ccco1,.,109,96,105,.,.
Cc1ccc(C(=O)CN2/C(=C(\O)c3ccccc3)C(=O)c3ccccc3S2(=O)=O)c(C)c1,.,78,24*,91,15,.
O=C(Nc1ccc(-c2nc3ncccc3o2)cc1)c1ccco1,6,101,89,117,8,0
Cc1cc(C(=O)Nc2sc3c(c2C#N)CCCC3)no1,18,80,27*,96,2,1
CC1CC(C)CN(CCCNC(=O)Cc2c(C(=O)O)n(C)c3ccccc23)C1 (stereo not drawn),.,98,88,102,1,.
Cc1nc2c(ccc3nc(NC(=O)c4ccc(S(=O)(=O)N(C)C)cc4)sc32)s1,18,47,35*,95,-11,0
Cc1cccc(-n2ncc3c(N4CCC5(CC4)OCCO5)ncnc32)c1,-3,115,33*,88,.,-12
O=C(Nc1nc(-c2ccccn2)cs1)c1ccc(Br)s1,.,24*,13*,27*,19,.
